Results published in ChEMBL document CHEMBL1153792, “Synthesis, characterization and evaluation of antibacterial activity of some thiazolo[3,2-b][1,2,4]triazole incorporating diphenylsulfone moieties” (2009).
In brackets after ≈: the same amount, converted by molar mass.

Experiments:
Format in all cases: functional
Staphylococcus aureus = experiment: Antimicrobial activity against Staphylococcus aureus ATCC 12600 after 18 to 24 hrs by liquid broth method
In short: (§1)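 Serial twofold dilution in Mueller–Hinton broth in 96-well format. Compounds were dissolved in DMSO and tested at final levels of 1024, 512, 256, 128, 64, 32, 16, 8, 4 and 2. Inoculum was a 0.5 McFarland suspension. Plates were incubated at 37 °C for 18–24 h. MIC was read by eye as the lowest concentration clearly inhibiting growth.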

Pseudomonas aeruginosa = experiment: Antimicrobial activity against Pseudomonas aeruginosa ATCC 9027 after 18 to 24 hrs by liquid broth method; in short: as §1
Enterococcus faecalis = experiment: Antimicrobial activity against Enterococcus faecalis ATCC 19433 after 18 to 24 hrs by liquid broth method; in short: as §1
Citrobacter freundii = experiment: Antimicrobial activity against Citrobacter freundii ATCC 8090 after 18 to 24 hrs by liquid broth method; in short: as §1
Escherichia coli = experiment: Antimicrobial activity against Escherichia coli ATCC 11775 after 18 to 24 hrs by liquid broth method; in short: as §1
Acinetobacter baumannii = experiment: Antimicrobial activity against Acinetobacter baumannii ATCC 19606 after 18 to 24 hrs by liquid broth method; in short: as §1
Bacillus cereus = experiment: Antimicrobial activity against Bacillus cereus ATCC 14579 after 18 to 24 hrs by liquid broth method; in short: as §1
[1] = test system: Staphylococcus epidermidis; experiment: Antimicrobial activity against Staphylococcus epidermidis ATCC 14990 after 18 to 24 hrs by liquid broth method; in short: as §1

SMILES	MIC (Staphylococcus aureus) [µg/mL]	MIC (Pseudomonas aeruginosa) [µg/mL]	MIC (Enterococcus faecalis) [µg/mL]	MIC (Citrobacter freundii) [µg/mL]	MIC (Escherichia coli) [µg/mL]	MIC (Acinetobacter baumannii) [µg/mL]	MIC (Bacillus cereus) [µg/mL]	MIC [1] [µg/mL]
O=C(CSc1nnc(-c2ccc(S(=O)(=O)c3ccccc3)cc2)[nH]1)c1ccccc1	64 (≈ 147 µM)	128 (≈ 294 µM)	256 (≈ 588 µM)	128 (≈ 294 µM)	64 (≈ 147 µM)	64 (≈ 147 µM)	128 (≈ 294 µM)	64 (≈ 147 µM)
O=S(=O)(c1ccc(Cl)cc1)c1ccc(-c2nc3scc(-c4ccc(Br)cc4)n3n2)cc1	512 (≈ 964 µM)	> 1020	> 1020	> 1020	> 1020	128 (≈ 241 µM)	> 1020	> 1020
O=C(CSc1nnc(-c2ccc(S(=O)(=O)c3ccc(Br)cc3)cc2)[nH]1)c1ccc(Br)cc1	128 (≈ 216 µM)	128 (≈ 216 µM)	128 (≈ 216 µM)	128 (≈ 216 µM)	64 (≈ 108 µM)	64 (≈ 108 µM)	256 (≈ 431 µM)	64 (≈ 108 µM)
O=S(=O)(c1ccc(Br)cc1)c1ccc(-c2nc3scc(-c4ccccc4)n3n2)cc1	128 (≈ 258 µM)	128 (≈ 258 µM)	256 (≈ 516 µM)	128 (≈ 258 µM)	64 (≈ 129 µM)	64 (≈ 129 µM)	256 (≈ 516 µM)	64 (≈ 129 µM)
O=C(CSc1nnc(-c2ccc(S(=O)(=O)c3ccccc3)cc2)[nH]1)c1ccc(Br)cc1	512 (≈ 995 µM)	512 (≈ 995 µM)	512 (≈ 995 µM)	512 (≈ 995 µM)	512 (≈ 995 µM)	512 (≈ 995 µM)	512 (≈ 995 µM)	512 (≈ 995 µM)
O=S(=O)(c1ccc(Br)cc1)c1ccc(-c2nc3scc(-c4ccc(Br)cc4)n3n2)cc1	128 (≈ 222 µM)	128 (≈ 222 µM)	256 (≈ 445 µM)	128 (≈ 222 µM)	64 (≈ 111 µM)	64 (≈ 111 µM)	256 (≈ 445 µM)	64 (≈ 111 µM)
O=S(=O)(c1ccccc1)c1ccc(-c2nc3scc(-c4ccccc4)n3n2)cc1	128 (≈ 307 µM)	128 (≈ 307 µM)	512 (≈ 1230 µM)	128 (≈ 307 µM)	64 (≈ 153 µM)	64 (≈ 153 µM)	512 (≈ 1230 µM)	64 (≈ 153 µM)
O=S(=O)(c1ccc(Br)cc1)c1ccc(-c2nnc(S)[nH]2)cc1	64 (≈ 161 µM)	128 (≈ 323 µM)	256 (≈ 646 µM)	128 (≈ 323 µM)	64 (≈ 161 µM)	64 (≈ 161 µM)	64 (≈ 161 µM)	256 (≈ 646 µM)
O=C(CSc1nnc(-c2ccc(S(=O)(=O)c3ccc(Br)cc3)cc2)[nH]1)c1ccccc1	128 (≈ 249 µM)	128 (≈ 249 µM)	256 (≈ 498 µM)	128 (≈ 249 µM)	64 (≈ 124 µM)	64 (≈ 124 µM)	128 (≈ 249 µM)	64 (≈ 124 µM)
O=C(CSc1nnc(-c2ccc(S(=O)(=O)c3ccc(Cl)cc3)cc2)[nH]1)c1ccccc1	64 (≈ 136 µM)	64 (≈ 136 µM)	256 (≈ 545 µM)	128 (≈ 272 µM)	64 (≈ 136 µM)	64 (≈ 136 µM)	64 (≈ 136 µM)	64 (≈ 136 µM)
O=C(CSc1nnc(-c2ccc(S(=O)(=O)c3ccc(Cl)cc3)cc2)[nH]1)c1ccc(Br)cc1	64 (≈ 117 µM)	64 (≈ 117 µM)	256 (≈ 466 µM)	128 (≈ 233 µM)	64 (≈ 117 µM)	64 (≈ 117 µM)	64 (≈ 117 µM)	64 (≈ 117 µM)
O=S(=O)(c1ccc(Cl)cc1)c1ccc(-c2nc3scc(-c4ccccc4)n3n2)cc1	> 1020	> 1020	> 1020	> 1020	1020 (≈ 2270 µM)	512 (≈ 1130 µM)	> 1020	> 1020
O=S(=O)(c1ccccc1)c1ccc(-c2nc3scc(-c4ccc(Br)cc4)n3n2)cc1	128 (≈ 258 µM)	128 (≈ 258 µM)	256 (≈ 516 µM)	128 (≈ 258 µM)	64 (≈ 129 µM)	64 (≈ 129 µM)	128 (≈ 258 µM)	64 (≈ 129 µM)
O=S(=O)(c1ccc(Cl)cc1)c1ccc(-c2nnc(S)[nH]2)cc1	1020 (≈ 2910 µM)	1020 (≈ 2910 µM)	> 1020	> 1020	1020 (≈ 2910 µM)	256 (≈ 728 µM)	1020 (≈ 2910 µM)	1020 (≈ 2910 µM)
O=S(=O)(c1ccccc1)c1ccc(-c2nnc(S)[nH]2)cc1	512 (≈ 1610 µM)	> 1020	> 1020	> 1020	512 (≈ 1610 µM)	256 (≈ 807 µM)	1020 (≈ 3230 µM)	> 1020
CC1(C)S[C@@H]2[C@H](NC(=O)[C@H](N)c3ccccc3)C(=O)N2[C@H]1C(=O)O [AMPICILLIN]	0.5 (≈ 1.43 µM)	–	0.5 (≈ 1.43 µM)	2 (≈ 5.72 µM)	–	–	–	0.064 (≈ 0.183 µM)
CN(C)[C@@H]1C(O)=C(C(N)=O)C(=O)[C@@]2(O)C(O)=C3C(=O)c4c(O)cccc4[C@@](C)(O)[C@H]3C[C@@H]12 [TETRACYCLINE]	0.19 (≈ 0.428 µM)	12 (≈ 27 µM)	32 (≈ 72 µM)	1 (≈ 2.25 µM)	1.5 (≈ 3.38 µM)	1.5 (≈ 3.38 µM)	0.094 (≈ 0.212 µM)	24 (≈ 54 µM)
